The list is not random: actives were taken first. Their share in the collection is about 2%.
CAL PDZ FP-1 = blocks peptide binding to human CAL PDZ domain. inhibition, % at 20 µM. AID 504414. 330,000 tested, 0.02% active. purified CAL PDZ, TMR-peptide fluorescence polarization, 1 h. Q9HD26;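 active = highest replicate inhibition of at least 40%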;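 also: plate controls were DMSO neutral control wells for no effect and unlabeled competitor peptide control wells for full effect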
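material = purified tagged CAL PDZ domain construct (CerCALP) | compound dosing = 20 µM, one dose | times = 1 h at RT | measured by = fluorescence polarization from S- and P-plane intensities, G-factor corrected | read-out = inhibition from polarization loss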
dFosB activator = enhances mouse delta FosB homodimer DNA binding. P13346. purified delta FosB, TAMRA-CDK5 oligo fluorescence polarization; percent of positive-control signal above neutral wells. activation, % at 25 µM. 340,000 tested, 0.99% active;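 active = mean activation above about 17%, with every replicate also reaching it, limit read from the data, passing the limit was not always enough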
PKA-R1A act = activates the PKA-R1A holoenzyme complex; PKA-R1A dissociation, Cy5-IP20 fluorescence polarization; scaled: DMSO 0%, 113 µM cGMP 100%; activation, % at 11.4 µM; 340,000 tested, 0.083% active; AID 504707;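 active = percent activation above the mean of all tested compounds plus 3 SD, cut at about 19% in these data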;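 also: higher means more PKAc released from R1A so a rise in polarization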
NTR1 ag = activates human neurotensin receptor 1; P30989; NTR1-U2OS beta-arrestin-GFP spot imaging, agonist mode; activation, % at 20 µM; 330,000 tested, 0.17% active; AID 493036;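 active = activation at or above 40% of the spot to cytoplasm intensity ratio, with at least 20 cells analyzed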;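 also: 0% = DMSO without peptide and 100% = 100 nM NTR1 peptide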
PKA-R2B act = PKA-R2B complex activation | 340,000 tested, 0.079% active | P22694+P31323 | AID 504700 | activation, % at 11.4 µM | PKA-R2B holoenzyme dissociation, Cy5-IP20 fluorescence polarization; R2B truncated from residue 108, S112A mutant; 0% DMSO only, 100% 113 µM cGMP;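 active = activation above a cutoff set at the mean over all compounds plus 3 SD, cut at about 18% in these data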;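 also: higher means more holoenzyme dissociation and a rise in polarization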
Target sequence (P31323 whole entry, looked up, other chains not shown, the tested form may be a part): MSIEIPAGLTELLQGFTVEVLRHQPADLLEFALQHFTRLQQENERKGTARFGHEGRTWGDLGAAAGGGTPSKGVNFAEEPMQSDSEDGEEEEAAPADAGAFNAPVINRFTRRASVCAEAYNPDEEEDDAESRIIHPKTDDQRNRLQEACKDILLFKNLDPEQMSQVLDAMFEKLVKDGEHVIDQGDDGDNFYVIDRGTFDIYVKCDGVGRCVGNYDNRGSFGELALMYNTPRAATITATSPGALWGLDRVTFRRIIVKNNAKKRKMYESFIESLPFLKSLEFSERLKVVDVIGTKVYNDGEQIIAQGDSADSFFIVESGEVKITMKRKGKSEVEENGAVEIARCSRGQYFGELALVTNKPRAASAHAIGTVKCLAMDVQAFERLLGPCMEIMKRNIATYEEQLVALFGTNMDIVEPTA
CAL PDZ FP-2 = CAL PDZ (human) peptide binding inhibition; Q9HD26; purified CAL PDZ, TMR-peptide fluorescence polarization, 1 h; inhibition, % at 24.9 µM; 300,000 tested, 0.92% active; AID 602252;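 active = mean inhibition of at least 30% with at least half of replicates also reaching 30%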;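 also: 0% = DMSO neutral control and 100% = excess unlabeled competitor peptide PRC23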
NTR1 ag conf = NTR1 (human) agonism, confirmed; shares compounds with NTR1 ag; NTR1-U2OS beta-arrestin-GFP translocation imaging; activation, % at 20 µM; 480 tested, 38% active;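 active = mean activation at 20 µM of at least 40%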;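 also: 0% = DMSO without peptide and 100% = 100 nM NTR1 peptide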
An asterisk follows results filed as active; nt = not tested or not shown; + = active, no number.

SMILES	CAL PDZ FP-1	dFosB activator	PKA-R1A act	NTR1 ag	PKA-R2B act	CAL PDZ FP-2	NTR1 ag conf
CCCCn1c(N)c(-c2nc3ccccc3s2)c2c([N+](=O)[O-])nn(C)c(=O)c21	-2	-7	6	61*	3	-1	5
O=C(N/N=C/c1cn(-c2ccccc2)nc1-c1cc2ccccc2o1)c1cccnc1	-12	14	-12	40*	0	-6	62*
O=C1NC(=O)/C(=C\c2ccc(N3CCOCC3)o2)N1	1	0	6	2	-6	2	nt
O=C(Nc1ccc(-c2noc(CCc3ccccc3)n2)cc1)c1cccnc1	0	-6	-9	67*	2	-1	15
Cc1cc(=O)[nH]c(SCC(=O)Nc2nnc(CC(C)C)s2)n1	0	-3	-14	0	-3	nt	nt
Cc1ccc(S(=O)(=O)NCCCNS(C)(=O)=O)cc1	1	-4	-11	-1	3	2	nt
COc1ccc(C(=O)/C=C2/C(=O)Nc3ccccc32)cc1	nt	-11	-7	28	8	-3	nt
COC(=O)C1=C(C)N(Cc2ccccc2)C(=NCc2ccccc2)N[C@H]1c1cccc(C(F)(F)F)c1	-1	-2	1	44*	2	-1	75*
CCOC(=O)C(Cc1ccccc1)c1ccnc2ncnn12 (centres undefined)	0	-3	3	-2	0	34*	nt
CC(=O)c1cccc(NC(=O)C(C)OC(=O)CCn2c(C)csc2=O)c1 (centres undefined)	0	-5	2	-2	4	62*	nt
C[C@H](CO)N1C[C@H](C)[C@H](CN(C)S(=O)(=O)c2ccc(F)cc2)OCc2cnnn2CCCC1=O	nt	nt	-1	nt	0	nt	nt
CC(C(=O)OCC(=O)Nc1ccc(S(N)(=O)=O)cc1)N1C(=O)c2ccccc2C1=O (centres undefined)	0	-7	2	4	-11	-4	nt
Nn1c(SCC(=O)Nc2ccc3c(c2)OCO3)nnc1-c1ccccc1	-2	0	-12	2	-8	0	nt
O=C(O)c1cccc(-n2nnnc2SCc2ccccc2Cl)c1	-1	6	6	-1	-13	-5	nt
COc1ccccc1NC(=O)Nc1nnc(Cc2ccccc2F)s1	0	3	-7	3	3	-5	nt
COc1ccc(Cl)cc1Nc1nc2ccc(C)cc2n2cnnc12	0	8	-4	46*	7	nt	31
O=C(CCNC(=O)C1CCN(S(=O)(=O)c2ccc(F)cc2)CC1)NCc1ccccc1	-3	-1	2	0	-15	-2	nt
COc1ccc(C(=O)/C=C2/C(=O)Nc3ccccc32)c(OC)c1	-2	-4	0	52*	0	-3	49*
CN(c1ccc(C(=O)COC(=O)C2CC2)cc1)S(C)(=O)=O	0	5	0	2	-11	-3	nt
CC(C)CN(C(=O)c1cccc(F)c1)c1c(N)n(CC(C)C)c(=O)[nH]c1=O	0	-6	1	42*	5	-4	-1
CC(=O)n1cc(C(C[N+](=O)[O-])SCCN)c2ccccc21 (centres undefined)	-1	-3	-11	47*	1	-3	76*
Cc1cccc(C(CC(=O)NCc2ccco2)c2ccccc2)c1O (centres undefined)	0	-15	-11	-2	0	+	nt
COc1ccc(C(=O)Nc2cccc(-c3ccc(N4CCOCC4)nn3)c2)cc1	-2	-7	-2	1	-5	-2	nt
COCCCNC(=S)N/N=C/c1ccc(OC)c(Br)c1	-1	-5	5	3	-5	54*	nt
Cc1cc(N2CCOCC2)ccc1/C=C\[N+](=O)[O-]	-3	-1	-10	40*	-4	-2	77*
Cc1ccc(OC(F)F)c(NC(=O)Nc2cccc(C(F)(F)F)c2)c1	-2	1	3	43*	-11	nt	14

Screens: PubChem BioAssay, several laboratories
